Results from different studies.
Compare with care: the assays were run in different laboratories.
Target: Homeodomain-interacting protein kinase 3 (HIPK3, Homo sapiens, UniProt Q9H422)

SMILES | effect on | action | technique | concentration | quantity | result
CCOc1cc(-c2nncn2C)ccc1Nc1ncc2cc(C)nc(NCC(C)(C)C)c2n1 | enzyme activity | inhibitor | FRET | 1 µM | inhibition | < 15%
O=C1NC(=O)c2cc(Nc3ccc(F)cc3)c(Nc3ccc(F)cc3)cc21 | cell-free assay | – | – | 0.5 µM | remaining signal | 95.3%
COc1cc(Nc2cnc(C#N)c(O[C@H](C)CN(C)C)n2)ncc1-c1cnn(C)c1 | enzyme activity | inhibitor | radiometric | 10 µM | remaining activity | 111%
CNC(=O)c1cc(Oc2ccc(NC(=O)Nc3ccc(Cl)c(C(F)(F)F)c3)cc2)ccn1 | cell-free assay | – | – | 0.5 µM | remaining signal | 85.7%
COc1cc(-c2cc(-c3ccc(N4CCNCC4)cc3)cnc2C)cc(OC)c1OC | enzyme activity | inhibitor | – | 1 µM | inhibition | 2%
FC(F)(F)Oc1cccc(-c2cnc3ccc(-c4ccncc4)nn23)c1 | enzyme activity | inhibitor | radiometric | 5 µM | activity vs control | 35%
CNC(=O)Nc1ccc2c(c1)[C@@]1(CC2)OC(=O)N(CC(=O)N(Cc2ccc(F)cc2)[C@@H](C)C(F)(F)F)C1=O | cell-free assay | – | competition with immobilised ligand | 1 µM | remaining binding | 90%
Cc1cc(NC(=O)c2cccc3cc(-c4cccc5[nH]nc(N)c45)ccc23)ccc1F | enzyme activity | inhibitor | – | 0.1 µM | activity vs control | 92%
CCc1ccccc1C(=O)Nc1n[nH]c2c(C)c(F)c(C3C(C#N)=C(C)N(C)C(C)=C3C#N)cc12 | cell-free assay | – | competition with immobilised ligand | 1 µM | remaining binding | 100%
Cc1ccc(Nc2nccc(N(C)c3ccc4c(C)n(C)nc4c3)n2)cc1S(N)(=O)=O | enzyme activity | inhibitor | – | 10 µM | inhibition | 20%
O=C(O)c1ccc2c(c1)nc(NCCc1ccccc1)c1ncncc12 | enzyme activity | inhibitor | radiometric | 1 µM | remaining activity | 16%
CCCS(=O)(=O)Nc1ccc(F)c(C(=O)c2c[nH]c3ncc(-c4ccc(Cl)cc4)cc23)c1F | enzyme activity | inhibitor | – | 1 µM | inhibition | < 10%
N#CCCc1ccc2c(c1)-c1[nH]c3ccc([N+](=O)[O-])cc3c1CC(=O)N2 | cell-free assay | – | – | 0.5 µM | remaining signal | 104%
CN1CC(Oc2cnc(C#N)cc2-c2ccn3nc(NC(=O)C4CC4)cc3c2)C1 | enzyme activity | inhibitor | – | 1 µM | inhibition | -3%
COc1cccc(CCNc2nc3cc(C(=O)O)ccc3c3cnccc23)c1 | enzyme activity | inhibitor | radiometric | 1 µM | remaining activity | 21%
Cc1nc(Cc2cccc(C(F)(F)F)c2)sc1-c1ccc(C(N)=O)nc1 | cell-free assay | – | competition with immobilised ligand | 1 µM | remaining binding | 100%
O=C(O)c1ccc2c(c1)nc(NCc1ccccc1)c1ccncc12 | enzyme activity | inhibitor | radiometric | 1 µM | remaining activity | 68%
O=C(Nc1cccnn1)N1CC(C/C=C/c2cncc(Oc3ccc(C(F)(F)F)cn3)n2)C1 | cell-free assay | – | competition with immobilised ligand | 1 µM | remaining binding | 74%
O=C(O)c1ccc2c(c1)nc(NCCc1cccc(F)c1)c1ncncc12 | enzyme activity | inhibitor | radiometric | 1 µM | remaining activity | 27%
CN([C@@H]1CCc2c(CC(=O)O)c3ccccc3n2C1)S(=O)(=O)c1ccc(F)cc1 | cell-free assay | – | competition with immobilised ligand | 1 µM | remaining binding | 71%
O=C(Nc1cnn(-c2csc(C(=O)NC3COC3)c2)c1)Nc1c(F)cccc1Cl | enzyme activity | inhibitor | – | 5 µM | remaining activity | 98.8%
CC(C)CC(=O)N1CCc2nc(-c3ccc(Br)cc3)nc(N(C)Cc3ccccc3)c2C1 | cell-free assay | – | competition with immobilised ligand | 0.1 µM | remaining binding | 100%
O=C(O)c1ccc2c(c1)nc(Nc1cccc(F)c1)c1ncncc12 | enzyme activity | inhibitor | radiometric | 1 µM | remaining activity | 5%
COc1cc2ncnc(Nc3ccc(Oc4ccccc4)c(C)c3C)c2cc1OC | enzyme activity | inhibitor | – | 1 µM | inhibition | 1%
O=C(O)c1ccc2c(c1)nc(Nc1ccc3ccccc3c1)c1ncncc12 | enzyme activity | inhibitor | radiometric | 1 µM | remaining activity | 3%
CCCOc1ccc([C@H]2[C@H](C(=O)O)[C@@H](c3ccc4c(c3)OCO4)CN2CC(=O)Nc2c(CC)cccc2CC)cc1 | cell-free assay | – | competition with immobilised ligand | 1 µM | remaining binding | 74%
O=C(O)c1ccc2c(c1)nc(NCCc1cccc(Cl)c1)c1ccncc12 | enzyme activity | inhibitor | radiometric | 1 µM | remaining activity | 29%
COc1ccc2c(O[C@@H]3C[C@H]4C(=O)N[C@]5(C(=O)O)CC5/C=C\CCCCC[C@H](NC(=O)OC5CCCC5)C(=O)N4C3)cc(-c3csc(NC(=O)C(C)C)n3)nc2c1C (stereo partly drawn) | cell-free assay | – | competition with immobilised ligand | 1 µM | remaining binding | 83%
N#Cc1cccc(Nc2nc3cc(C(=O)O)ccc3c3cnccc23)c1 | enzyme activity | inhibitor | radiometric | 1 µM | remaining activity | 13%
CCN(CC)CCNC(=O)c1c(C)[nH]c(/C=C2\C(=O)Nc3ccc(F)cc32)c1C | enzyme activity | inhibitor | – | 10 µM | inhibition | 82%
